Experimental data from ChEMBL document CHEMBL1125878, “Aminoalkynyldithianes. A new class of calcium channel blockers” (J Med Chem, 1991).

How the values were obtained:
Assay type in all cases: functional
Cavia porcellus [1] = species: Cavia porcellus; assay: Antagonism of calcium-induced contractions of guinea pig ileal strips
Procedure, shortened: (§1)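 Guinea pig ileal strips held at 0.5 g resting tension, equilibrated 60 min, isometric recording. Depolarized with KCl (80 mM) 6 min, then cumulative CaCl2 0.2-8.0 mM; wash, control curve, then curves with three drug concentrations added right after KCl (6 min). Kb = concentration giving 2-fold rightward shift, from EC50 ratios; means of 3-10 experiments ± SE.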

[2] = The compound was tested for inhibition of calcium influx into neuronal (NG108-15) cells; details: Mus musculus
Procedure, shortened: (§2)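 NG108-15 cells, differentiated with dibutyryl cAMP (1.0 mM, 4 days), loaded with Quin 2-AM (100 μM) 1 h at 37 °C, washed. Suspensions (ca. 3 × 10^6 cells) at 37 °C preincubated 1 min with drug, then depolarized with KCl (50 mM); fluorescence ex 339/em 492 nm. IC50 = half-maximal fluorescence decrease, logit analysis; means ± SE.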

[3] = The compound was tested for inhibition of calcium influx into neuronal (NG108-15) cells.; details: Mus musculus; procedure, shortened: as §2
Cavia porcellus [4] = species: Cavia porcellus; assay: The compound was tested for antagonism of calcium-induced contractions of guinea pig ileal strips.; procedure, shortened: as §1

Row | Structure (SMILES) | Kb (Cavia porcellus [1]) [µM] | also measured
1 | CCN(C)CC#CCCC1(C2(O)c3ccccc3Oc3ccccc32)SCCCS1 | 1.51 | 
2 | CN(CC#CCCC1(C2(O)c3ccccc3Sc3ccccc32)SCCCS1)CCCc1ccccc1 | 4.16 | 
3 | COc1ccc(CCN(C)CC#CCCC(O)(c2ccccc2)C2SCCCS2)cc1OC (stereo not drawn) | 1.23 | IC50 [2]: 1.8 µM
4 | CN(CC#CCCC1SCCCS1)CCCCc1ccccc1 | 3.43 | 
5 | CN(CC#CCCC1SCCCS1)Cc1ccc2ccccc2c1 | 8.33 | 
6 | CCN(CC)CC#CCCC1(C2(O)CCCc3ccccc32)SCCCS1 (stereo not drawn) | 0.83 | 
7 | CN(CC#CCCC1SCCCS1)Cc1ccccc1 | 8.02 | 
8 | CCN(CC)CC#CCCCC1(C2(O)c3ccccc3Oc3ccccc32)SCCCS1 | 0.17 | IC50 [2]: 1 µM
9 | CCN(CC)CC#CCCC1(C2(O)c3ccccc3CCc3ccccc32)SCCCS1 | 1.27 | 
10 | CCCN(CC#CCC1(c2ccccc2)SCCCS1)CCC | 1.01 | IC50 [2]: 1.7 µM
11 | CCN(CC)CC#CCCCCC1SCCCS1 | > 5 | 
12 | CCCN(CC#CCCCC1(C2(O)c3ccccc3Oc3ccccc32)SCCCS1)CCC | 0.47 | 
13 | CCCN(CC#CCCCC1(C2(O)c3ccccc3Sc3ccccc32)SCCCS1)CCC | 0.77 | 
14 | CCN(C)CC#CCCC1SCCCS1 |  | IC50 [2]: > 10 µM
15 | CN(CC#CCCC1(C2(O)c3ccccc3Sc3ccccc32)SCCCS1)CCCCc1ccccc1 | 3.4 | 
16 | CN(C)CC#CCCC1(C2(O)c3ccccc3Oc3ccccc32)SCCCS1 | 1.15 | 
17 | CN(CC#CCCC1(C(O)(c2ccccc2)C2CCCCC2)SCCCS1)CCc1ccccc1 (stereo not drawn) | 3.75 | 
18 | CCN(CC)CC#CCC1(c2ccccc2)SCCCS1 | 4.27 | IC50 [2]: 6.4 µM
19 | OC1(C2(CCC#CCN3CCCCC3)SCCCS2)c2ccccc2Sc2ccc(Cl)cc21 (stereo not drawn) | 6.09 | 
20 | CN(CC#CCCC1(C(O)(c2ccccc2)c2ccccc2)SCCCS1)CCc1ccccc1 | 2.65 | 
21 | CCN(CC)CC#CCCC1(C(O)(c2ccccc2)C2CCCCC2)SCCCS1 (stereo not drawn) | 1.14 | 

Row | Structure (SMILES) | Kb (Cavia porcellus [1]) [µM] | also measured
22 | CCN(CC)CC#CCCC1(C(O)(c2ccccc2)C2CCCC2)SCCCS1 (stereo not drawn) | 0.98 | 
23 | CN(CC#CCCC1(C2(O)c3ccccc3Oc3ccccc32)SCCCS1)CCCc1ccccc1 | 3.09 | 
24 | CCN(CC#CCCC1(C2(O)c3ccccc3Oc3ccccc32)SCCCS1)C(C)C | 0.46 | 
25 | CN(CC#CCCC1SCCCS1)CCc1ccccc1 | 2.27 | 
26 | CCN(CC)CC#CCCC1(c2ccccc2)SCCCS1 | 0.9 | IC50 [2]: 6.8 µM
27 | CN(CC#CCCC1(c2ccccc2)SCCCS1)CCc1ccccc1 | 1.74 | IC50 [2]: 5.4 µM
28 | CN(CC#CCCCC1SCCCS1)CCc1ccccc1 | 4.15 | 
29 | CCN(CC)CC#CCCC1(C2(O)CCOc3ccccc32)SCCCS1 (stereo not drawn) | 1.94 | 
30 | OC1(C2(CCC#CCN3CCCCC3)SCCCS2)c2ccccc2Oc2ccccc21 | 0.39 | IC50 [2]: 6.4 µM
31 | CCN(CC)CC#CCCC(O)(c1ccccc1)C1SCCCS1 (stereo not drawn) | 6.7 | IC50 [2]: 17.7 µM
32 | CCN(CC)CC#CCCC1(C2(O)c3ccccc3Oc3ccccc32)SCCCS1 | 0.16 | IC50 [2]: 2.3 µM
33 | OCCN1CCN(CC#CCCC2SCCCS2)CC1 | > 10 | 
34 | CN(C)CC#CCCC1(C2(O)c3ccccc3Sc3ccc(Cl)cc32)SCCCS1 (stereo not drawn) | 2.33 | 
35 | CN(CC#CCCC1(C2(O)c3ccccc3Sc3ccc(Cl)cc32)SCCCS1)CCCc1ccccc1 (stereo not drawn) | > 7 | 
36 | COc1ccc(CCN(C)CC#CCC2(c3ccccc3)SCCCS2)cc1OC | 1.17 | IC50 [2]: 1.5 µM
37 | CN(CC#CCCC(O)(c1ccccc1)C1SCCCS1)CCc1ccccc1 (stereo not drawn) | 2.25 | IC50 [2]: 1.6 µM
38 | CCN(C)CC#CCCC1(C2(O)c3ccccc3Sc3ccccc32)SCCCS1 | 0.57 | 
39 | OC1(C2(CCC#CCN3CCCCC3)SCCCS2)c2ccccc2Sc2ccccc21 | 3.66 | 
40 | COc1ccc(N(C)CC#CCCC2SCCCS2)cc1OC | 2.22 | 
41 | CN(CC#CCCC1(C2(O)c3ccccc3Oc3ccccc32)SCCCS1)CCCCc1ccccc1 | 1.9 | 
42 | CN(C)CC#CCCC1(C2(O)c3ccccc3Sc3ccccc32)SCCCS1 | 0.68 | 

Row | Structure (SMILES) | Kb (Cavia porcellus [1]) [µM] | also measured
43 | CC(C)N(CC#CCCCC1(C2(O)c3ccccc3Oc3ccccc32)SCCCS1)C(C)C | 0.2 | IC50 [2]: 4.6 µM
44 | CN(CC#CCCC1SCCCS1)CCc1ccc2ccccc2c1 | 4.73 | 
45 | CN(CC#CCCCC1SCCCS1)Cc1ccccc1 | 4.45 | 
46 | CN(CC#CCCC1(C(O)(c2ccccc2)c2ccccc2)SCCCS1)Cc1ccccc1 | 3.17 | 
47 | CCN(C)CC#CCCC1(C2(O)c3ccccc3Sc3ccc(Cl)cc32)SCCCS1 (stereo not drawn) | 2.53 | 
48 | CCN(CC)CC#CCCC1(C2(O)c3ccccc3Sc3ccc(Cl)cc32)SCCCS1 (stereo not drawn) | 0.33 | 
49 | CCCN(CC#CCCCC1SCCCS1)CCC | 7.5 | 
50 | CCN(CC)CC#CCCC1(C(c2ccccc2)c2ccccc2)SCCCS1 | 0.5 | 
51 | CCN(CC)CC#CCCC1(C2(O)c3ccccc3Sc3ccccc32)SCCCS1 | 0.13 | 
52 | CCN(CC)CC#CCCCCC1(C2(O)c3ccccc3Oc3ccccc32)SCCCS1 | 1.74 | 
53 | CCN(CC)CC#CCCC1(Cc2ccccc2)SCCCS1 | 1.96 | 
54 | CN(CC#CCCC1SCCCS1)CCCc1ccccc1 | 2.98 | 
55 | CN1CCN(CC#CCCC2(C3(O)c4ccccc4Oc4ccccc43)SCCCS2)CC1 | 0.49 | 
56 | CCN(CC)CC#CCCC1(C2(O)c3ccccc3C=Cc3ccccc32)SCCCS1 | 0.3 | 
57 | CN(CC#CCCC1SCCCS1)CCc1cccc2ccccc12 | 1.52 | 
58 | CN(CC#CCCC1(C(O)(c2ccccc2)c2ccccc2)SCCCS1)CCCc1ccccc1 | 1.63 | 
59 | COc1ccc(CCN(C)CC#CCCC(O[Si](C)(C)C)(c2ccccc2)C2SCCCS2)cc1OC (stereo not drawn) | 0.57 | 
60 | CCN(CC)CC#CCCC1(C(C)(O)c2ccccc2)SCCCS1 (stereo not drawn) | 2.51 | 
61 | COc1ccc([C@@H]2Sc3ccccc3N(CCN(C)C)C(=O)[C@@H]2OC(C)=O)cc1 [DILTIAZEM] |  | IC50 [3]: 14.9 µM; Kb (Cavia porcellus [4]): 0.047 µM
62 | CCOC(=O)C1=C(C)NC(C)=C(C(=O)OC)C1c1cccc([N+](=O)[O-])c1 (stereo not drawn) [NITRENDIPINE] | 0.002 | IC50 [2]: 0.016 µM
63 | COc1ccc(CCN(C)CCCC(C#N)(c2ccc(OC)c(OC)c2)C(C)C)cc1OC (stereo not drawn) [VERAPAMIL] | 0.02 | IC50 [2]: 6.5 µM
